Bioassay records (PubChem BioAssay)
14-3-3 Bad inh: disrupts binding of bovine 14-3-3 zeta to phospho-Bad peptide; P63103; TR-FRET 14-3-3zeta/Dy647-pBad peptide displacement, 1 h; inhibition, % at 21.7 µM; 220,000 tested, 0.71% active; AID 781;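 active = inhibition above about 70%, limit read from the data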;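 note: 0% = full 14-3-3 plus peptide FRET controls and 100% = background without 14-3-3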
RanGTP-Impb inh: inhibitors of RanGTP-importin-beta interaction, primary screen, biochemical, FRET, CFP-Ran, YFP-importin-beta, homogeneous; inhibition, % (concentration not given with the values); 300,000 tested, 1.1% active; cell-free CFP-Ran/YFP-importin-beta FRET ratio;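 active = more than half of the replicate wells show a fall in the fluorescence ratio signal beyond about 16%, limit read from the data, passing the limit was not always enough; inconclusive = exactly half of the replicate wells pass the set limit; inactive = fewer than half of replicates pass the limit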;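 note: 0% = DMSO wells and 100% = Ran loaded with GDP instead of GTP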
TbHK1 inh: T. brucei hexokinase 1 inhibition; recombinant TbHK1, G6PDH-coupled NADH A340; 220,000 tested, 0.11% active; inhibition, % at 10 µM;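 active = inhibition of 50% or more in the single-dose primary screen; inactive = inhibition below 50%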
Hck-Nef inh: inhibitors of human Hck kinase activated by Nef; P08631; Recombinant Hck-YEEI plus Nef, Z-Lyte FRET kinase assay; inhibition, % at 20 µM; 220,000 tested, 0.68% active; AID 463187;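 active = Hck-Nef kinase inhibition above about 50%, limit read from the data; inactive = inhibition below that limit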;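 note: 0% = DMSO with Hck plus Nef and 100% = Hck alone without Nef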
Target sequence (P08631 whole entry, looked up): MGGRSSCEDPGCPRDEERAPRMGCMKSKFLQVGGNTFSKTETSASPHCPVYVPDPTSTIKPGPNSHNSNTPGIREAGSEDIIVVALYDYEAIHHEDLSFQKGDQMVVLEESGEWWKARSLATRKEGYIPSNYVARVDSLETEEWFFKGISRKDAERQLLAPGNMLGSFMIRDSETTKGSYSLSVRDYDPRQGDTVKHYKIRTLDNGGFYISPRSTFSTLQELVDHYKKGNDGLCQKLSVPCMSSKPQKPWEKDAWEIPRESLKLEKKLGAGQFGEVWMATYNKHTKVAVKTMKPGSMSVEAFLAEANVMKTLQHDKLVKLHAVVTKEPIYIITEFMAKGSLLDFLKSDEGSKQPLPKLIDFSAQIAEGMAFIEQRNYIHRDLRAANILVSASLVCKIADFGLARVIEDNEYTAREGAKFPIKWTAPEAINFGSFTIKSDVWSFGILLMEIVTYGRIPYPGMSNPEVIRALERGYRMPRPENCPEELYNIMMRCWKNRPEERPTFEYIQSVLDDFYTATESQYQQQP
Runt-SMMHC FRET: inhibitors of human RUNX1 Runt domain binding to CBFb-SMMHC | Q01196+Q13951 | Cerulean-Runt/Venus-CBFb-SMMHC FRET ratio 530/480, 1 h | inhibition, % at 20 µM | 220,000 tested, 0.74% active;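 active = mean inhibition across duplicate retests at 20 µM reaching about 50%, limit read from the data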;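 note: 0% = DMSO wells and 100% = wells with excess untagged CBFb-SMMHC; inhibitors lower the FRET ratio by blocking Runt binding to CBFb-SMMHC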
Runt-CBFb FRET: blocks binding of human RUNX1 Runt domain to CBFb; Cerulean-Runt/Venus-CBFb FRET ratio 530/480, 1 h; 220,000 tested, 0.46% active; inhibition, % at 20 µM; Q01196+Q13951;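 active = inhibition over about 50% at 20 µM in the single-dose screen, limit read from the data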;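 note: 0% = DMSO wells and 100% = excess unlabeled CBFb competitor control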
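test system = Cerulean-tagged RUNX1 Runt domain (FRET donor) fusion protein | reagent = Venus-CBFb binding partner, 100 nM | incubation = protein complex preformed 1 h, compound exposure 1 h, room temperature, dark | detection = FRET fluorescence | read-out basis = loss of energy transfer signal | controls = 5 µM unlabeled CBFb as full-inhibition high control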
Numbers without * were called inactive; ? = inconclusive; . = not tested or not shown; [ ] = remark or other dose. Only some compounds are listed: those with a hit (about 2.2% of all), similar ones and a draw of the others.

SMILES	14-3-3 Bad inh	RanGTP-Impb inh	TbHK1 inh	Hck-Nef inh	Runt-SMMHC FRET	Runt-CBFb FRET
O=C(Nc1nccs1)c1cc2cc(Cl)ccc2oc1=O	71*	5	-18	20	-7	-2
CCOC(=O)c1ccccc1NC(=O)COC(=O)CCC(=O)c1ccc(C)cc1	.	2	.	.	.	.
O=C(c1ccccc1)[C@@H]1[C@@H](C(=O)c2ccc(F)cc2)[C@@]2(C(=O)Nc3ccccc32)[C@H]2c3ccccc3C=CN12	-2	21*	0	1	-1	0
Nc1c(C(=O)Nc2ccc(Cl)c(Cl)c2)sc2nc(-c3cccnc3)ccc12	95*[fluorescence artefact?]	-3	-15	-2	-71	35
Cc1cc(NCc2ccccn2)nc2ccccc12	7	-3	-26	0	-4	0
Cc1ccc(C(=O)N2CCN(C)CC2)cc1[N+](=O)[O-]	.	4	.	.	.	.
N#Cc1cc2c(=O)n3ccccc3nc2n(Cc2cccnc2)c1=N	.	.	-9	2	.	.
Cc1noc(C)c1CSCC(=O)Nc1cc(S(=O)(=O)N2CCOCC2)ccc1OC(C)C	.	1	.	.	.	.
Cn1c(=O)n(C)c2cc(S(=O)(=O)NCC(=O)O)ccc21	-14	0	1	20	-2	1
COc1nc(OC)nc(N2CCC(C(=O)NCc3cccs3)CC2)n1	84*	7	-6	-1	-1	0
COC(=O)C1=CNC=C(C(=O)OC)C1c1ccc(Cl)cc1	-4	4	-6	32	83*	38
Cn1cccc1CNC1CCCCC1	-6	1	-3	6	0	-1
CO/N=C/c1cccn1-c1nccc(OC)c1C#N	-7	0	-3	-2	0	0
COc1ccc(CNC(=O)c2ccc(NS(=O)(=O)c3c(C)noc3C)cc2)cc1	15	2	4	3	4	-2
CCOC(=O)c1c(NC(=S)N2CCN(C)CC2)sc2c1CCN(C(=O)OCC)C2	-5	2	-24	10	2	7
CCCCc1nc2ccccc2c(NC(=O)CN2CCCC2)c1CCC	84*	-2	0	8	-2	-2
C=CCc1c(C)c(C#N)c2nc3ccccc3n2c1N1CCCCC1	1	7	-10	13	67	16
Cc1oc(C)c2c(=O)ccc3c(c12)OC(N)=C(C#N)C3c1ccc(F)cc1 (stereo not given)	-5	2	-7	7	0	3
N#Cc1sc2nc(-c3cccs3)cc(-c3ccc(F)cc3)c2c1N	-5	-18	-7	-3	-95	-35
CC(=O)C1C(c2ccc(F)c(F)c2)NC(=O)NC1(O)C(F)(F)F (stereo not given)	-1	1	0	-11	1	1
COc1cc(C2Nc3ccccc3NC3=C2C(=O)CC(c2ccc(OC)c(OC)c2)C3)ccc1O (stereo not given)	1	5	-47	15	56*	11
Cc1onc(-c2ccccc2)c1C(=O)/C=C/N(C)C	-6	17*	-42	12	-1	0
CCCc1cc(-n2ccnc2C)n2c(nc3ccccc32)c1C#N	.	6	.	.	.	.
O=C(c1nc2ccccn2c1CN1CCCC(O)C1)N1CCN(C2CCCCC2)CC1 (stereo not given)	.	103*	.	.	.	.
Cc1cc(Nc2c(C)n(C)n(-c3ccccc3)c2=O)n2c(nc3ccccc32)c1C#N	-4	107*	-15	7	54	32
Cc1ccc2c(c1)N(C(=O)CCC(=O)NC1CCC(C)CC1)CCO2 (stereo not given)	.	0	.	.	.	.
CCCn1nc(NC(=O)C2CCCO2)c2cc3cc(C)ccc3nc21 (stereo not given)	-5	56*	-8	40	59*	43
O=C(O)CSc1c(O)c2ccccc2[nH]c1=O	-18	4	1	25	23	23
CC1=CC(c2ccc(Cl)cc2)n2nc(NC(=O)CCC(=O)O)nc2N1 (stereo not given)	0	1	-17	21	54*	29
